In ChEMBL document CHEMBL1671645, “Pharmacokinetics and absorption of posaconazole oral suspension under various gastric conditions in healthy volunteers” (Antimicrob Agents Chemother, 2009):

Key:
[1] = Cmax in fasted healthy human plasma at 400 mg BID, po administered as suspension for 7 days; type: ADME, organism-based; set-up: dose 400 mg, route oral
Procedure, shortened: (§1)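 Twelve healthy subjects took oral suspension for 7 days as 400 mg BID or 200 mg QID, either fasting or with a Boost-type nutritional supplement, in a crossover with 14–21 day washouts. Nonfat snacks of 800 cal/day or less were allowed. Plasma was sampled 0–168 h after the day-7 morning dose only and analysed by LC-MS/MS. AUC is AUC_τ, normalized to dose.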

[2] = Half life in fasted healthy human at 400 mg administered as single dose suspension coadministered with acidic carbonated beverage; type: ADME, organism-based; settings: in vivo
Procedure, shortened: (§2)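 Single oral suspension dose in fasting healthy volunteers, alone, with 12 oz ginger ale, after esomeprazole 40 mg once each morning days −2 to 1, or both; four-way crossover, 7–10-day washout. EDTA plasma 0–168 h. LC-MS/MS (LLOQ 5.00 ng/ml). t1/2 = ln(2)/K from terminal log-linear regression; Tmax median.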

[3] = Cmax in healthy human plasma at 400 mg administered as single dose suspension coadministered with nutritional supplement and 4 mg loperamide as two 2 mg tablets; type: ADME, organism-based; set-up: dose 400 mg; settings: po
Procedure, shortened: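 Oral suspension (40 mg/ml) single dose with nutritional supplement plus loperamide 4 mg single dose, healthy volunteers, three-way crossover with 7–10-day washout. EDTA plasma drawn predose and 1–168 h postdose. LC-MS/MS assay (LLOQ 5.00 ng/ml). Noncompartmental parameters; Tmax reported as median (range).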

[4] = AUC in fasted healthy human at 400 mg administered as single dose suspension after 20 mins after consumption of high fat meal; type: ADME, organism-based; set-up: dose 400 mg; settings: plasma
Procedure, shortened: (§3)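 In a crossover of 12 healthy subjects, each took a single 400 mg oral suspension dose 5 min before, midway through (about 10 min into a 20-min meal), or 20 min after a high-fat meal of about 50 g fat. Plasma was drawn 0–168 h and measured by LC-MS/MS. Parameters are noncompartmental, with AUC to the last measurable time.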

[5] = Apparent total body clearance in fasted healthy human at 400 mg administered as single dose suspension coadministered with acidic carbonated beverage; type: ADME, organism-based; settings: in vivo
Procedure, shortened: (§4)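 This was a four-way crossover in 12 healthy subjects with 7–10 day washouts. Each took one fasting 400 mg oral suspension dose, with 12 oz ginger ale and/or esomeprazole 40 mg once each morning on days −2 to 1, with dosing on day 1. Plasma was sampled 0–168 h and measured by LC-MS/MS (LLOQ 5.00 ng/ml). Analysis was noncompartmental, with CL/F = dose/AUC_I and V/F = (CL/F)/K.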

[6] = tested on: Homo sapiens; test: Toxicity in healthy human assessed as dizziness at 400 mg administered as single dose suspension coadministered with nutritional supplement; type: organism-based; settings: in vivo
Procedure, shortened: (§5)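 Three-way randomized crossover in 13 healthy volunteers with a 7- to 10-day washout. Each period was one 400-mg oral posaconazole suspension dose with a nutritional supplement. Metoclopramide 10 mg was given orally three times daily on the day before and the day of dosing; loperamide was a single 4 mg. Safety was assessed from adverse events, tabulated by body system and severity per treatment.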

[7] = (§6) Apparent total body clearance in fasted healthy human at 400 mg administered as single dose suspension; type: ADME, organism-based; settings: in vivo
[8] = Cmax in healthy human plasma at 400 mg BID, po administered as suspension for 7 days coadministered with nutritional supplement; type: ADME, organism-based; set-up: dose 400 mg, route oral; procedure, shortened: as §1
[9] = tested on: Homo sapiens; test: Toxicity in healthy human assessed as adverse events at 400 mg administered as single dose suspension after 20 mins after consumption of high fat meal; type: organism-based; settings: in vivo
Procedure, shortened: (§7)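 Healthy volunteers monitored for adverse events, vital signs, clinical laboratory values and 12-lead ECG. Adverse events tabulated by body system or organ class and severity and summarized by treatment across the crossover regimens.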

[10] = as §6; type: ADME, organism-based; settings: in vivo; remark: listed apart in the source
[11] = tested on: Homo sapiens; test: Toxicity in healthy human assessed as asthenia at 200 mg QID, po administered as suspension for 7 days; type: organism-based; settings: in vivo, 168 h; procedure, shortened: as §7
[12] = tested on: Homo sapiens; test: Toxicity in healthy human assessed as dizziness at 400 mg administered as single dose suspension coadministered with nutritional supplement and 4 mg loperamide as two 2 mg tablets; type: organism-based; settings: in vivo; procedure, shortened: as §5
[13] = tested on: Homo sapiens; test: Toxicity in healthy human assessed as dizziness at 400 mg BID, po administered as suspension for 7 days; type: organism-based; settings: in vivo, 168 h
Procedure, shortened: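 Healthy volunteers (n = 12) took oral posaconazole suspension (40 mg/ml) for 7 days in a four-way randomized crossover with a 14- to 21-day washout. Subjects stayed fasted throughout, with nonfat snacks up to 800 cal/day allowed. Where given, Boost was taken with each dose. Safety covered adverse events, vital signs, clinical labs and 12-lead ECG, with AEs tabulated by body system and severity per treatment.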

[14] = tested on: Homo sapiens; test: Apparent total body clearance in healthy human at 200 mg QID, po administered as suspension for 7 days coadministered with nutritional supplement; type: ADME, organism-based; settings: in vivo, 168 h; procedure, shortened: as §1
[15] = Apparent total body clearance in fasted healthy human at 400 mg administered as single dose suspension coadministered with proton pump inhibitor; type: ADME, organism-based; settings: in vivo; procedure, shortened: as §4
[16] = Tmax in healthy human at 400 mg administered as single dose suspension coadministered with nutritional supplement; type: ADME, organism-based; settings: in vivo
Procedure, shortened: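 Single oral suspension dose with nutritional supplement, alone or with metoclopramide 10 mg orally three times daily on the day before and the day of dosing; three-way crossover, 7–10-day washout. EDTA plasma predose to 168 h, LC-MS/MS (LLOQ 5.00 ng/ml). t1/2 = ln(2)/K from terminal slope; Tmax median.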

[17] = Apparent total body clearance in fasted healthy human at 400 mg administered as single dose suspension after 20 mins after consumption of high fat meal; type: ADME, organism-based; settings: in vivo; procedure, shortened: as §3
[18] = Apparent total body clearance in fasted healthy human at 400 mg administered as single dose suspension 5 mins before consumption of high fat meal; type: ADME, organism-based; settings: in vivo; procedure, shortened: as §3
[19] = Apparent volume of distribution in fasted healthy human at 400 mg administered as single dose suspension 5 mins before consumption of high fat meal; type: ADME, organism-based; settings: in vivo, read-out: Vc/F; procedure, shortened: as §3
[20] = tested on: Homo sapiens; test: Toxicity in healthy human assessed as dizziness at 400 mg administered as single dose suspension coadministered with nutritional supplement and 10 mg metoclopramide; type: organism-based; settings: in vivo; procedure, shortened: as §5
[21] = Tmax in fasted healthy human at 400 mg administered as single dose suspension coadministered with acidic carbonated beverage and proton pump inhibitor; type: ADME, organism-based; settings: in vivo; procedure, shortened: as §2
[22] = AUC in fasted healthy human at 400 mg administered as single dose suspension coadministered with acidic carbonated beverage; type: ADME, organism-based; settings: plasma; procedure, shortened: as §4
[23] = Half life in fasted healthy human at 400 mg BID, po administered as suspension for 7 days; type: ADME, organism-based; settings: in vivo
Procedure, shortened: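 Healthy volunteers given oral suspension (40 mg/ml) for 7 days, fasted or with nutritional supplement (Boost); four-way crossover, 14–21-day washout, nonfat snacks ≤800 cal/day allowed. On day 7 only the morning dose was given; plasma sampled predose to 168 h after it. LC-MS/MS (LLOQ 5.00 ng/ml). t1/2 = ln(2)/K from log-linear terminal slope; Tmax as median.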

[24] = Cmax in fasted healthy human plasma at 400 mg administered as single dose suspension coadministered with acidic carbonated beverage and proton pump inhibitor; type: ADME, organism-based; set-up: dose 400 mg; procedure, shortened: as §4
[25] = tested on: Homo sapiens; test: Apparent total body clearance in healthy human at 400 mg BID, po administered as suspension for 7 days coadministered with nutritional supplement; type: ADME, organism-based; settings: in vivo, 168 h; procedure, shortened: as §1
[26] = Half life in fasted healthy human at 400 mg administered as single dose suspension coadministered with proton pump inhibitor; type: ADME, organism-based; settings: in vivo; procedure, shortened: as §2
[27] = Apparent total body clearance in fasted healthy human at 400 mg administered as single dose suspension after consumption of high fat meal; type: ADME, organism-based; settings: in vivo; procedure, shortened: as §3

Compound `CC[C@@H]([C@H](C)O)n1ncn(-c2ccc(N3CCN(c4ccc(OC[C@@H]5CO[C@@](Cn6cncn6)(c6ccc(F)cc6F)C5)cc4)CC3)cc2)c1=O` [POSACONAZOLE] has a Cmax [1] of 982 ng/mL, a half-life [2] of 25.2 h and a Cmax [3] of 294 ng/mL. It also gave an AUC at 20 min [4] of 21000 ng·h/mL, a CL/F [5] of 870 mL/min and an Activity [6] of 15%. It also gave a CL/F [7] of 1830 mL/min, a Cmax [8] of 1590 ng/mL and an Activity [9] of 25%. It also gave a CL/F [10] of 1390 mL/min, an Activity [11] of 25% and an Activity [12] of 15%. For the same compound, the Activity [13] was 33%, the CL/F [14] was 20.4 L/h and the CL/F [15] was 1930 mL/min. For the same compound, the Tmax [16] was 5.5 h, the CL/F [17] was 395 mL/min and the CL/F [18] was 957 mL/min. For the same compound, the Vd/F [19] was 1900 L, the Activity [20] was 15% and the Tmax [21] was 6 h. It also gave an AUC [22] of 9610 ng·h/mL, a half-life [23] of 25.7 h and a Cmax [24] of 93.3 ng/mL. The CL/F [25] was 33.9 L/h, the half-life [26] was 25.7 h and the CL/F [27] was 395 mL/min.
